Measured values published in article PMC6719797 (Bioorganic & medicinal chemistry letters, 2019).

Tests used:
human UCK2 [1] = molecular target: T1, human UCK2 (Homo sapiens, UniProt Q9BZX2); assay type: biochemical; settings: kinetic analysis
T1 sequence (Q9BZX2 1-261): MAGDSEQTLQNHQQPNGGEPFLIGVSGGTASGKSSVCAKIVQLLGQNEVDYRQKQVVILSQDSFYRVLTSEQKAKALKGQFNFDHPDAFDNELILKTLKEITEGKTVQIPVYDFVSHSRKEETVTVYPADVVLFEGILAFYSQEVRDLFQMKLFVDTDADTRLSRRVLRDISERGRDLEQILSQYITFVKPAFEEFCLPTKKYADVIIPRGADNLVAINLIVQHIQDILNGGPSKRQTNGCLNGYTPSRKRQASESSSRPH
Summary of the method: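 C-terminally His6-tagged human UCK2 was purified by Ni-NTA and then ion-exchange chromatography. UCK2-generated ADP was coupled through pyruvate kinase and lactate dehydrogenase, and NADH consumption was followed continuously at 340 nm. To determine the mode of inhibition, uridine or ATP was titrated at several fixed inhibitor concentrations, and Ki values were derived for each substrate.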

K562 cells = assay: 5-EU uridine salvage assay; assay type: cell-based; settings: for %Inhibition at highest tested concentration (EU assay): K562 cells, 50 µM compound, 5-EU salvage
Summary of the method: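 K562 cells, untreated or pre-treated with the DHODH inhibitor GSK983, were given 5-ethynyl-uridine (5-EU) with test compound at a fixed concentration (50 µM). Salvaged 5-EU incorporated into cellular RNA was detected with a fluorescent click probe. Dipyridamole (20 µM) served as the uridine-salvage inhibitor control.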

A549 cells = assay: 5-EU uptake assay in A549 cells; assay type: cell-based
DNA polymerase kappa = settings: read-out: IC50 DNA polymerase kappa; ref PubChem; cited from earlier work
DNA polymerase eta = settings: read-out: IC50 DNA polymerase eta; ref PubChem; cited from earlier work
human UCK2 [2] = molecular target: T1, human UCK2; assay: ADP-Glo kinase assay for UCK2 activity; assay type: biochemical; settings: for IC50 obtained from validation experiments: retested in the ADP-Glo assay, unit given
DNA polymerase beta = settings: read-out: IC50 DNA polymerase beta; HTS hit; ref PubChem; cited from earlier work
CMPK1 = molecular target: T2, CMPK1 (Homo sapiens, UniProt P30085); assay: ADP-Glo screen for CMPK1; assay type: biochemical; settings: analogous ADP-Glo screen
T2 sequence (P30085 1-196): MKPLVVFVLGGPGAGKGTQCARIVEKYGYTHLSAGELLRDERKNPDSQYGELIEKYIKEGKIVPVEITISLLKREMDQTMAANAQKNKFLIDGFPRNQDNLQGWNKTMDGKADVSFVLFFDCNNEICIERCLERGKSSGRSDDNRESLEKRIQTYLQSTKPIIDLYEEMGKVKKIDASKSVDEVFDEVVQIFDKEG

DNA polymerase iota = settings: read-out: IC50 DNA polymerase iota; HTS hit; ref PubChem; cited from earlier work
[3] = substrate: O=c1ccn([C@@H]2O[C@H](CO)[C@@H](O)[C@H]2O)c(=O)[nH]1; assay: ADP-Glo kinase assay for UCK2 activity; assay type: biochemical, human; settings: other: steady state conditions, named substrate varied

Cc1ccc(-c2nc3c(c(SCC(=O)Nc4cccc(C(=O)O)c4)n2)Cc2cccc(C)c2O3)cc1 [compound 20874830]
Mode of inhibition with respect to uridine and ATP (human UCK2 [1]): primarily non-competitive

O=C(N[C@@H]1CCCc2c1[nH]c1ccc(Cl)cc21)c1ccccn1 [GSK983, reference compound]
Effect on uridine salvage (5-EU assay) (K562 cells; K562 cells treated with GSK983 vs untreated): significantly increased uridine salvage

OCCN(CCO)c1nc(N2CCCCC2)c2nc(N(CCO)CCO)nc(N3CCCCC3)c2n1 [Dipyridamole, dipyridamole]
Inhibition of 5-EU uptake (A549 cells): inhibits 5-EU uptake in a dose-dependent manner

O=C(CSc1nc2n(-c3ccc(F)cc3)[nH]cc-2c(=O)n1)Nc1ccc(Br)cc1 [compound 135416439]
Mode of inhibition with respect to uridine and ATP (human UCK2 [1]): non-competitive
IC50 (DNA polymerase kappa): 16 µM
IC50 (DNA polymerase eta): 56 µM

Nc1ncnc2c1ncn2[C@@H]1O[C@H](COP(=O)(O)OP(=O)(O)OP(=O)(O)O)[C@@H](O)[C@H]1O [ATP]
Km (human UCK2 [2]; read-out: KM (UCK2 substrate), steady state conditions, named substrate varied): 61 ± 1 µM

COc1cccc(NC(=O)CSCn2[nH]nc3c(=O)nc(Cc4ccc(F)cc4)nc2-3)c1 [135546734–3]
%Inhibition at highest tested concentration (EU assay) (K562 cells): No inhibition
IC50 obtained from validation experiments (human UCK2 [2]): completely inactive

O=C(CSCn1[nH]nc2c(=O)nc(Cc3ccc(F)cc3)nc1-2)Nc1ccc(F)cc1 [135546734–2]
IC50 obtained from validation experiments (human UCK2 [2]): completely inactive

Cc1cc(C)cc(NC(=O)CSCn2[nH]nc3c(=O)nc(Cc4ccc(F)cc4)nc2-3)c1 [compound 135546734]
Mode of inhibition with respect to uridine and ATP (human UCK2 [1]): similarly non-competitive
IC50 (DNA polymerase beta): 40 µM
inhibition at 50 µM (K562 cells; Homo sapiens, K562, read-out: %Inhibition at highest tested concentration (EU assay), K562 cells, 50 µM compound, 5-EU salvage): ~40%
Inhibition of CMPK1 (CMPK1): no inhibition
IC50 (DNA polymerase iota): 79 µM
IC50 (DNA polymerase eta): 79 µM

Cc1ccc(-c2nc3c(c(SCC(=O)Nc4ccccc4)n2)Cc2cccc(C)c2O3)cc1 [20874830–1]
%Inhibition at highest tested concentration (EU assay) (K562 cells): No inhibition

B1: human UCK2 (Homo sapiens) (protein)
chain: MAGDSEQTLQNHQQPNGGEPFLIGVSGGTASGKSSVCAKIVQLLGQNEVDYRQKQVVILSQDSFYRVLTSEQKAKALKGQFNFDHPDAFDNELILKTLKEITEGKTVQIPVYDFVSHSRKEETVTVYPADVVLFEGILAFYSQEVRDLFQMKLFVDTDADTRLSRRVLRDISERGRDLEQILSQYITFVKPAFEEFCLPTKKYADVIIPRGADNLVAINLIVQHIQDILNGGPSKRQTNGCLNGYTPSRKRQASESSSRPH
Km [3]: 62 ± 5 µM
